Source: ChEMBL document CHEMBL2380272, “Biological evaluation of bisbenzaldehydes against four Mycobacterium species” (Eur J Med Chem, 2013)
In brackets after ≈: the same amount, converted by molar mass.

What was measured:
[1] = test system: Mycobacterium tuberculosis; assay: Antimycobacterial activity against Mycobacterium tuberculosis H37Rv ATCC 27294 assessed as growth inhibition at 1 uM after 6 days by luciferase reporter gene assay relative to control; type: functional; settings: H37Rv ATCC 27294, 144 h, read-out: GI
Summary of the method: (§1)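 Luminescent M. tb H37Rv (hsp60-driven luciferase) in 7H9 + 10% FCS was seeded at 50 000 RLU/mL. Compounds were tested at 10, 1 and 0.1 µM from 10 mM DMSO stocks. After 6 days, luminescence was read with 1% n-decanal. Growth inhibition (%) was expressed against untreated culture, with triplicates.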

[2] = test system: Mycobacterium tuberculosis; assay: Antimycobacterial activity against Mycobacterium tuberculosis H37Rv ATCC 27294 assessed as growth inhibition at 10 uM after 6 days by luciferase reporter gene assay relative to control; type: functional; settings: H37Rv ATCC 27294, 144 h, read-out: GI; summary of the method: as §1
[3] = test system: Mycobacterium tuberculosis; assay: Antimycobacterial activity against Mycobacterium tuberculosis H37Rv ATCC 27294 assessed as growth inhibition at 0.1 uM after 6 days by luciferase reporter gene assay relative to control; type: functional; settings: H37Rv ATCC 27294, 144 h, read-out: GI; summary of the method: as §1
[4] = Toxicity in recombinant Salmonella typhimurium TA104 expressing luxabcd genes under transcriptional control of constitutive pr1 promoter assessed as concentration required to reduce cell viability measured every 5 mins for 4 hrs by vitotox assay in presence of S9 fraction; type: organism-based; settings: salmonella enterica subsp. enterica serovar typhimurium; read-out: Activity
Summary of the method: (§2)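 Cytox strain TA104 pr1 (constitutive promoter driving lux), run alongside the genox strain. Grown in poor LB at 36 °C for 16 h, diluted 125-fold and shaken 1 h, then diluted 10-fold, with or without aroclor-rat S9. Luminescence read at 30 °C every 5 min over 4 h; a drop in light signal indicates reduced viability. Top concentration 10 µM.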

Salmonella typhimurium [5] = assay: Genotoxicity in recombinant Salmonella typhimurium TA104 expressing Vibrio fisheri luxabcd genes under transcriptional control of recN2-4 promoter assessed as concentration required to cause DNA damage measured every 5 mins for 4 hrs by vitotox assay in presence of S9 fraction; type: toxicity, organism-based; settings: salmonella enterica subsp. enterica serovar typhimurium, s9, 4 h
Summary of the method: (§3)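 VITOTOX genox strain TA104 recN2-4 (recN promoter driving lux). Grown 16 h at 36 °C in poor LB, diluted 125-fold and shaken 1 h, then diluted 10-fold; rat aroclor S9 added for +S9 runs. Incubated at 30 °C with light read every 5 min for 4 h. Signal/noise = exposed over unexposed light. Highest concentration tested 10 µM.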

[6] = Cytotoxicity against human HepG2/C3A cells assessed as cell viability at 60 uM after 24 hrs by neutral red uptake assay relative to control; type: cell-based; settings: read-out: Activity
Summary of the method: (§4)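 C3A cells grown in DMEM + 10% FCS, 40 000 cells/well, recovered overnight at 37 °C, 5% CO2. Exposed 24 h to serial dilutions in DMEM + 10% FCS from 18 mM DMSO stocks, DMSO limited to 1%. Neutral red added for 3 h, cells washed, dye extracted with ethanol/acetic acid (50%/1%), OD read at 540 nm with 620 nm reference. Viability expressed as % of untreated cells.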

[7] = Antimycobacterial activity against Mycobacterium avium subsp. avium ATCC 15769 assessed as growth inhibition after 6 days by luciferase reporter gene assay; type: functional; settings: ATCC 15769, 144 h
Summary of the method: (§5)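 Mycobacteria carrying the pSMT1 luciferase reporter plasmid. Compounds came from 10 mM DMSO stocks and were serially diluted in 7H9 + 10% FCS. Thawed bacteria were filtered, recovered 1 h at 37 °C, then added at 50 000 RLU/mL. After 6 days of culture, light was read for 10 s after adding 1% n-decanal. Triplicates were run, and MIC50 was the concentration giving 50% growth inhibition.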

[8] = Cytotoxicity against human HepG2/C3A cells assessed as cell viability at 120 uM after 24 hrs by neutral red uptake assay relative to control; type: cell-based; settings: read-out: Activity; summary of the method: as §4
[9] = test system: Mycobacterium tuberculosis; assay: Antimycobacterial activity against Mycobacterium tuberculosis H37Rv ATCC 27294 assessed as growth inhibition after 6 days by luciferase reporter gene assay; type: functional; settings: H37Rv ATCC 27294, 144 h; summary of the method: as §5
[10] = test system: Mycobacterium tuberculosis; assay: Antimycobacterial activity against Mycobacterium tuberculosis H37Rv infected in mouse J774.A1 cells at 1 MOI assessed as intracellular bacterial growth inhibition at 0.1 uM after 1 hr by luciferase reporter gene assay relative to control; type: functional; settings: J774.A1, 1 h, read-out: GI
[11] = Cytotoxicity against human HepG2/C3A cells assessed as cell viability at 180 uM after 24 hrs by neutral red uptake assay relative to control; type: cell-based; settings: read-out: Activity; summary of the method: as §4
[12] = test system: Mycobacterium tuberculosis; assay: Antimycobacterial activity against Mycobacterium tuberculosis H37Rv infected in mouse J774.A1 cells at 1 MOI assessed as intracellular bacterial growth inhibition at 1 uM after 1 hr by luciferase reporter gene assay relative to control; type: functional; settings: J774.A1, 1 h, read-out: GI
[13] = test system: Mycobacterium avium subsp. paratuberculosis; assay: Antimycobacterial activity against Mycobacterium avium subsp. paratuberculosis ATCC 19698 assessed as growth inhibition after 6 days by luciferase reporter gene assay; type: functional; settings: ATCC 19698, 144 h; summary of the method: as §5
Salmonella typhimurium [14] = assay: Toxicity in recombinant Salmonella typhimurium TA104 expressing luxabcd genes under transcriptional control of constitutive pr1 promoter assessed as concentration required to reduce cell viability measured every 5 mins for 4 hrs by vitotox assay in absence of S9 fraction; type: organism-based; settings: salmonella enterica subsp. enterica serovar typhimurium; summary of the method: as §2
[15] = Selectivity index, ratio of NI50 for human HepG2/C3A cells to MIC50 for Mycobacterium tuberculosis H37Rv ATCC 27294; type: functional
Mycobacterium ulcerans = assay: Antimycobacterial activity against Mycobacterium ulcerans 1615 assessed as growth inhibition after 6 days by luciferase reporter gene assay; type: functional; settings: Mycobacterium ulcerans, 1615, 144 h
Summary of the method: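 M. ulcerans 1615 carrying pSMT1 luciferase reporter plasmid, stock grown as surface pellicle on Sauton medium, cultured at 32 °C. Serial compound dilutions in 7H9 + 10% FCS from 10 mM DMSO stocks, tested in triplicate. Filtered bacteria added at 50 000 RLU/mL. After 6 days, wells collected and washed with PBS, 1% n-decanal in ethanol added, light read over 10 s. MIC50 = concentration giving 50% inhibition versus untreated.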

Salmonella typhimurium [16] = assay: Genotoxicity in recombinant Salmonella typhimurium TA104 expressing Vibrio fisheri luxabcd genes under transcriptional control of recN2-4 promoter assessed as concentration required to cause DNA damage measured every 5 mins for 4 hrs by vitotox assay in absence of S9 fraction; type: toxicity, organism-based; settings: salmonella enterica subsp. enterica serovar typhimurium; summary of the method: as §3
[17] = test system: Mycobacterium tuberculosis; assay: Antimycobacterial activity against Mycobacterium tuberculosis H37Rv infected in mouse J774.A1 cells at 1 MOI assessed as intracellular bacterial growth inhibition at 10 uM after 1 hr by luciferase reporter gene assay relative to control; type: functional; settings: J774.A1, 1 h, read-out: GI

Compound	inhibition of growth at 1 µM [1]	inhibition of growth at 10 µM [2]	inhibition of growth at 0.1 µM [3]	also measured
O=Cc1ccc(OCC(O)COc2ccc(C=O)cc2)cc1	< 10%	60%	< 10%	–
O=C(O)c1ccc(OCCCCOc2ccc(C(=O)O)cc2)cc1	26%	27%	< 10%	–
O=Cc1ccc(OCCCOc2ccc(C=O)cc2)cc1	35%	84%	< 10%	MCC at 4 h [4]: > 10 µM; Activity (Salmonella typhimurium [5]): > 10 µM; viability at 24 h, 60 µM [6]: 94.9%; MIC50 [7]: > 10 µM; viability at 24 h, 120 µM [8]: 94.8%; MIC50 [9]: 2.65 µM (≈ 0.753 µg/mL); intracellular bacterial growth inhibition at 0.1 µM [10]: -1.2%; viability at 24 h, 180 µM [11]: 77.4%; percent inhibition of intracellular bacterial growth at 1 µM [12]: 29.9%; MIC50 [13]: > 10 µM; Activity (Salmonella typhimurium [14]): > 10 µM; Selectivity Index [15]: >67.9; MIC50 (Mycobacterium ulcerans): > 10 µM; Activity (Salmonella typhimurium [16]): > 10 µM; intracellular bacterial growth inhibition at 10 µM [17]: 42%
O=C(O)c1ccc(OCCCCCOc2ccc(C(=O)O)cc2)cc1	30%	27%	< 10%	–
O=C(O)c1ccc(OCCCCCCOc2ccc(C(=O)O)cc2)cc1	26%	39%	< 10%	–
O=Cc1cccc(OCCCCCOc2cccc(C=O)c2)c1	< 10%	97%	< 10%	–
O=Cc1ccccc1OCCCCCOc1ccccc1C=O	15%	39%	< 10%	–
O=C(O)c1ccc(OCOc2ccc(C(=O)O)cc2)cc1	< 10%	40%	< 10%	–
CCCCCCCCCCCCOc1ccc(C=O)cc1	< 10%	< 10%	< 10%	–
O=C(O)c1ccc(OCCCCCCCCCOc2ccc(C(=O)O)cc2)cc1	17%	17%	< 10%	–
c1ccc(OCCCCCCCCCCCCOc2ccccc2)cc1	< 10%	< 10%	< 10%	–
O=Cc1ccc(OCCOc2ccc(C=O)cc2)cc1	41%	90%	< 10%	MCC at 4 h [4]: > 10 µM; Activity (Salmonella typhimurium [5]): > 10 µM; viability at 24 h, 60 µM [6]: 93.6%; MIC50 [7]: > 10 µM; viability at 24 h, 120 µM [8]: 85%; MIC50 [9]: 2.23 µM (≈ 0.603 µg/mL); intracellular bacterial growth inhibition at 0.1 µM [10]: 0.3%; viability at 24 h, 180 µM [11]: 70.5%; percent inhibition of intracellular bacterial growth at 1 µM [12]: 32.6%; MIC50 [13]: > 10 µM; Activity (Salmonella typhimurium [14]): > 10 µM; Selectivity Index [15]: >80.7; MIC50 (Mycobacterium ulcerans): > 10 µM; Activity (Salmonella typhimurium [16]): > 10 µM; intracellular bacterial growth inhibition at 10 µM [17]: 39.2%
O=Cc1ccc(OCOc2ccc(C=O)cc2)cc1	30%	85%	< 10%	MCC at 4 h [4]: > 10 µM; Activity (Salmonella typhimurium [5]): > 10 µM; viability at 24 h, 60 µM [6]: 96.8%; MIC50 [7]: > 10 µM; viability at 24 h, 120 µM [8]: 91.6%; MIC50 [9]: 3 µM (≈ 0.769 µg/mL); intracellular bacterial growth inhibition at 0.1 µM [10]: 1.6%; viability at 24 h, 180 µM [11]: 78.6%; percent inhibition of intracellular bacterial growth at 1 µM [12]: 35.2%; MIC50 [13]: > 10 µM; Activity (Salmonella typhimurium [14]): > 10 µM; Selectivity Index [15]: >60; MIC50 (Mycobacterium ulcerans): > 10 µM; Activity (Salmonella typhimurium [16]): > 10 µM; intracellular bacterial growth inhibition at 10 µM [17]: 41.3%
O=[N+]([O-])c1ccc(OCCCCCCCCCCCCOc2ccc([N+](=O)[O-])cc2)cc1	< 10%	91%	< 10%	–
O=Cc1ccc(OCCCCCOc2ccc(C=O)cc2)cc1	39%	95%	< 10%	MCC at 4 h [4]: > 10 µM; Activity (Salmonella typhimurium [5]): > 10 µM; viability at 24 h, 60 µM [6]: 90.4%; MIC50 [7]: 7.32 µM (≈ 2.29 µg/mL); viability at 24 h, 120 µM [8]: 72.6%; MIC50 [9]: 1.63 µM (≈ 0.509 µg/mL); intracellular bacterial growth inhibition at 0.1 µM [10]: 0.2%; viability at 24 h, 180 µM [11]: 45.6%; percent inhibition of intracellular bacterial growth at 1 µM [12]: 38.1%; MIC50 [13]: 8.69 µM (≈ 2.71 µg/mL); Activity (Salmonella typhimurium [14]): > 10 µM; Selectivity Index [15]: >110.4; MIC50 (Mycobacterium ulcerans): > 10 µM; Activity (Salmonella typhimurium [16]): > 10 µM; intracellular bacterial growth inhibition at 10 µM [17]: 46.8%
O=Cc1cccc(OCCCCCCCCCCCCOc2cccc(C=O)c2)c1	< 10%	< 10%	< 10%	–
O=Cc1ccc(OCCOCCOc2ccc(C=O)cc2)cc1	12%	70%	< 10%	–
O=C(O)c1ccc(OCCCCCCCCCCCOc2ccc(C(=O)O)cc2)cc1	< 10%	15%	< 10%	–
O=C(O)c1ccc(OCCCCCCCOc2ccc(C(=O)O)cc2)cc1	14%	38%	< 10%	–
O=C(O)c1ccc(OCCCCCCCCOc2ccc(C(=O)O)cc2)cc1	29%	29%	< 10%	–
O=C(O)c1ccc(OCCCCCCCCCCOc2ccc(C(=O)O)cc2)cc1	< 10%	40%	< 10%	–
NNC(=O)c1ccncc1 [ISONIAZID]	100%	100%	98%	MIC50 [7]: < 0.1 µM; MIC50 [9]: < 0.1 µM; intracellular bacterial growth inhibition at 0.1 µM [10]: 37%; percent inhibition of intracellular bacterial growth at 1 µM [12]: 82.3%; MIC50 [13]: < 0.1 µM; MIC50 (Mycobacterium ulcerans): 0.39 µM (≈ 0.0535 µg/mL); intracellular bacterial growth inhibition at 10 µM [17]: 97.7%
O=C(O)c1ccc(OCCOc2ccc(C(=O)O)cc2)cc1	< 10%	38%	< 10%	–
O=C(O)c1ccc(OCCCCCCCCCCCCOc2ccc(C(=O)O)cc2)cc1	< 10%	< 10%	< 10%	–
O=Cc1ccc(OCCCCCCCCCCCCCCOc2ccc(C=O)cc2)cc1	57%	98%	30%	–
O=C(O)c1ccc(OCCCOc2ccc(C(=O)O)cc2)cc1	< 10%	< 10%	< 10%	–
